Screening data deposited in PubChem BioAssay by Johns Hopkins Ion Channel Center.
KCNK9 inh = KCNK9 potassium channel inhibitors, primary screen, HEK293 cells, thallium flux; actives 1.2% (n = 310,000); Potassium channel subfamily K member 9 (Homo sapiens), Q9NPC2; FluxOR thallium flux fluorescence; hits give low values; B-score at 10 µM; AID 488922, 2010;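 active = ratio B-score over 3 SD below the library mean, with starting fluorescence within 5 SD of its mean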;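 note: negative B-score means less thallium flux so channel inhibition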
KCNQ1 inh = inhibitors of human KCNQ1 channel, primary screen, cell-based, thallium flux, high-throughput | Potassium voltage-gated channel subfamily KQT member 1 (Homo sapiens), P51787 | CHO-K1 KCNQ1, FluxOR thallium flux fluorescence; hits give high values | B-score at 10 µM | actives 1.3% (n = 310,000);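 active = compounds whose thallium flux B-score, printed positive for inhibition, exceeds three library SD while starting fluorescence stays within three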;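 note: channel opened by potassium depolarization with thallium stimulus after 20 min compound exposure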
hERG protect = hERG rescue from dofetilide block, primary screen, cell-based, CHO-hERG, FluxOR thallium flux, dofetilide IC70. Voltage-gated inwardly rectifying potassium channel KCNH2 (Homo sapiens), Q12809. dofetilide IC70 present. activation (rescue from dofetilide block), less the hit threshold, % at 10 µM. actives 0.51% (n = 310,000). AID 1511, 2009;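 active = activation above the mean of controls blocked by dofetilide plus 5 SD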;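 note: thallium influx through hERG after potassium depolarization seen as dye fluorescence rise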
Target sequence (Q12809 whole entry, looked up): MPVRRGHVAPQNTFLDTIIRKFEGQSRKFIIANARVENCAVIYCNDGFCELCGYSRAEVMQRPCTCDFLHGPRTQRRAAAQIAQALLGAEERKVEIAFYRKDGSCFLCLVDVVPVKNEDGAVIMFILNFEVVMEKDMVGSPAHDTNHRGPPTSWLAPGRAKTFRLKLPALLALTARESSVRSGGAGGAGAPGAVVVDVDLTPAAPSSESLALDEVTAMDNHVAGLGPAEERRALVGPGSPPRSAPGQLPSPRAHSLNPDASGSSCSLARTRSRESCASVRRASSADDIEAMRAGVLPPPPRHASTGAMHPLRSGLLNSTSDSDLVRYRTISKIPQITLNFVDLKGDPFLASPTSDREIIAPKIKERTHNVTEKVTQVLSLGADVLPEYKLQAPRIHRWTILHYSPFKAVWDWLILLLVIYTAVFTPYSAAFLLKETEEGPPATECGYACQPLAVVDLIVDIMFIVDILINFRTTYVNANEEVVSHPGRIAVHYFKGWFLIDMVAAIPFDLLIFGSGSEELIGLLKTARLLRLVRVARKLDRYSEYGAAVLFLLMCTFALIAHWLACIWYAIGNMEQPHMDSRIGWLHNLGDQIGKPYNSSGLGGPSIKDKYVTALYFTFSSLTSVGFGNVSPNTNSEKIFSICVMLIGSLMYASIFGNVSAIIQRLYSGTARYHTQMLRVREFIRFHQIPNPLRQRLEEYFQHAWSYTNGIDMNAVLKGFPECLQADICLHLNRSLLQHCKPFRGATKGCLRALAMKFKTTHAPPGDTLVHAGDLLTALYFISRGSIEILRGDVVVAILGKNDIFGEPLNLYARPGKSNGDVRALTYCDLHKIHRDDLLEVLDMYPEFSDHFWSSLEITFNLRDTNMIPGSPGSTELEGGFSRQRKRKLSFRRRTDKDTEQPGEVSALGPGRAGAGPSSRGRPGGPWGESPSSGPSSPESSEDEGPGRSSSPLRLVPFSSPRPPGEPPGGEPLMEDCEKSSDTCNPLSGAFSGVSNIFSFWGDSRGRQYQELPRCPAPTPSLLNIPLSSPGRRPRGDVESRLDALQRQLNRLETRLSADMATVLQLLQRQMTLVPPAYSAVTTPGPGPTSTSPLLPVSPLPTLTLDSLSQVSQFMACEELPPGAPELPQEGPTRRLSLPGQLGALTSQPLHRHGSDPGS
KCNK3 block = human KCNK3 channel inhibitors, primary screen, CHO cells, FluxOR thallium flux, B-score; FluxOR fluorescence; hits give low values; B-score at 10 µM; actives 0.84% (n = 340,000); AID 602410, 2012;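 active = B-score under library mean minus 4 SD, starting fluorescence ratio at most library mean plus 5 SD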;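 note: more negative B-score means stronger inhibition of thallium flux through KCNK3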
KCNQ1 act = potentiators or activators of KCNQ1 channel, primary screen, cell-based, thallium flux, high-throughput; actives 0.35% (n = 310,000); CHO-K1 KCNQ1, thallium flux FluxOR fluorescence; hits give high values; B-score at 10 µM; Potassium voltage-gated channel subfamily KQT member 1 (Homo sapiens), P51787;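 active = fluorescence ratio B-score, a plate-corrected score, at least three library SD, with initial intensity B-score within 5 SD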
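Doses: Single concentration per compound, DMSO matched to controls | Test system: KCNQ1-transfected CHO-K1 cells | Timing: 90 min dye loading and 20 min compound exposure, both at room temperature | Measured by: Kinetic FluxOR thallium fluorescence, 10-s 1-Hz baseline, 110-s post-stimulus read | Medium: Assay buffer with matched DMSO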
Kir21 inh = inhibitors of mouse Kir2.1 inward-rectifier potassium channel; HEK293-Kir2.1, FluxOR thallium flux fluorescence; hits give low values; B-score at 10 µM; actives 0.85% (n = 310,000); AID 1672, 2009;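 active = fluorescence ratio B-score at or below minus 3 SD of library scores, with starting-brightness B-score within 2 SD, cut at about -4.2 in these data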;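 note: channel flux triggered by added potassium and thallium sulfate stimulus; B-score of peak minus minimum fluorescence over baseline after thallium stimulus; more negative B-score means stronger Kir2.1 block with less thallium influx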
Starred values were filed as active, the others as inactive; i = inactive; nt = not tested or not shown. In the library only some 3.7% were active in any assay of this set; here they are far more common.

SMILES	KCNK9 inh	KCNQ1 inh	hERG protect	KCNK3 block	KCNQ1 act	Kir21 inh
Cc1ccc(NC(=O)Cc2nc(-c3c[nH]c(C(=O)N4CCCC4)c3)cs2)c(C)c1	nt	nt	nt	i	nt	nt
O=C(CCC(=O)N1CCOc2ccccc21)NCCN1CCOCC1	i	i	-5	i	i	-1.4
Cc1noc(C)c1COC(=O)[C@H](C)NS(=O)(=O)c1ccc(Cl)c(Cl)c1	i	i	-10	i	i	-5.2*
Cc1ccc(-c2nc(CSCC(=O)N3CCN(c4ccccn4)CC3)c(C)o2)cc1	i	i	-18	-8.9*	i	-0.17
c1ccc(CSc2nnnn2-c2cccc3ccccc23)nc1	i	i	-8	i	i	-7.4*
COc1ccc(/C=C(\C#N)c2nc3ccccc3[nH]2)cc1O	i	i	-2	i	i	1.6
CC1=CC2=NC(=O)/C(=C\c3cccn3CCOc3cccc(C)c3)C(=N)N2O1	-7*	i	-15	i	i	0.13
CN1CCC(NCCC(c2ccc(F)cc2)c2ccc(Cl)cc2)CC1 (configuration not stated)	i	i	-9	i	i	-6.7*
O=C(Nc1nc(=O)c2ccccc2s1)c1ccccc1	i	i	3	i	11*	0.16
O=C(O)c1ccc(S(=O)(=O)N2CCCc3ccccc32)cc1	i	i	-3	i	i	0.05
O=C(NC(=S)N1CCc2ccccc21)C1CCC1	i	i	-4	i	i	0.42
COc1ccc(CNCC(O)(c2ccccc2)c2ccc(F)cc2)cc1 (configuration not stated)	i	i	-12	i	i	-7*
O=C(NC1CCCCC1)C(c1ccccc1)N1CCCC1 (configuration not stated)	i	i	-5	i	i	0.06
N#CC1c2ccccc2C=CN1C(=O)c1ccccc1 (configuration not stated)	i	i	-8	i	i	0.3
COc1ccc(Cl)cc1NC(=O)CCS(=O)(=O)c1ccc(C)cc1	i	i	-4	i	i	0.03
CC(NC(=O)/C(C#N)=C/c1ccc([N+](=O)[O-])o1)c1ccccc1 (configuration not stated)	i	i	-10	i	i	-7.7*
CN(C)C1=NC[C@H](Cc2ccccc2)N1CC1CCCC1	nt	nt	nt	i	nt	nt
O=C(CCC(=O)N1CCOc2ccccc21)Nc1cc(F)ccc1F	i	i	-7	i	i	1.2
Clc1ccc(CSc2nccn2Cc2ccccc2)cc1	i	i	-9	i	i	-0.01
Clc1ccc2nc(N3CCNCC3)nc(-c3ccccc3)c2c1	i	i	-31	i	i	-4.9*
COc1ccc(NS(=O)(=O)c2ccc(O)c(C(=O)OCC(=O)NC(C)C3CC4CCC3C4)c2)cc1 (configuration not stated)	i	i	-9	i	i	0.01
Cc1ccc([N+](=O)[O-])c2c1C(N1CC(C)OC(C)C1)C(C)(C)O2 (configuration not stated)	i	i	5.4*	i	i	-0.4
CC(=O)Nc1ccc(NC(=O)CCCn2cnc3ccccc3c2=O)cc1	i	i	-6	i	i	2.4
CC(=O)c1c(O)cc(C)n(-c2ccc(F)cc2)c1=O	i	i	-6	i	8*	0.1
Cc1ccc(S(=O)(=O)N2CCN(C3CC(=O)N(Cc4ccccc4)C3=O)CC2)cc1C (configuration not stated)	i	i	-6	i	i	0.9
SMILES	KCNK9 inh	KCNQ1 inh	hERG protect	KCNK3 block	KCNQ1 act	Kir21 inh
COc1ccc(C(=O)NCCOC(C)C)cc1OC1CCN(C(C)=O)CC1	i	i	-9	i	i	0.45
Cn1c(=O)cc(SCC(=O)NCCC2=CCCCC2)c2ccccc21	i	i	-1	i	i	-5.5*
CCCNC(=O)c1csc(Nc2cccc3ccccc23)n1	-8*	i	-4	i	i	1.6
CCCOc1ccc(OCCOCCNCc2ccccc2)cc1	i	i	-4	i	i	-2.9
COC(CNC(=O)Cn1nc(Cc2ccncc2)c2ccccc2c1=O)OC	i	i	-7	i	i	-0.36
COc1ccc(CN(C)C(=O)COC(=O)c2ccc(-c3ccccc3)cc2)c(OC)c1OC	nt	nt	nt	-9.3*	nt	nt
NC(=O)CC(NC(=O)c1ccccc1)c1ccc(N2CCC(Cc3ccccc3)CC2)c([N+](=O)[O-])c1 (configuration not stated)	-6.8*	i	-17	i	i	-2.1
COc1ccc(CC(=O)OCC(=O)c2ccc(F)cc2)cc1	nt	nt	nt	i	nt	nt
O=C(c1ccccc1O)N1N=C(c2ccccc2)CC1(O)C(F)(F)F (configuration not stated)	i	6*	-13	i	i	-0.68
C/C(N)=C(/C#N)C(=O)CN1C(=O)NC(Cc2c[nH]c3ccccc23)C1=O (configuration not stated)	i	i	-3	i	i	0.02
CN1CCN(c2nc(-c3ccccc3)c3cc(Cl)ccc3n2)CC1	i	i	-20	i	i	-9.6*
COc1ccccc1-n1c(SC)nc2c(sc(=S)n2-c2ccccc2)c1=O	i	i	-9	i	i	-0.75
COc1cc(/C=C/C(=O)c2ccc3c(c2)OCO3)cc(Cl)c1O	-7*	6*	-12	i	i	-9.7
COC(=O)C1CCN(S(=O)(=O)c2ccc(Br)s2)CC1	nt	nt	nt	i	nt	nt
COc1ccc(-c2noc(CSc3nnc(CCc4ccccc4)n3-c3ccccc3)n2)cc1OC	i	i	-12	-9.7*	i	-0.33
Cc1cc(N2CCCN(C)CC2)nc2cc(Cl)ccc12	i	i	-15	i	i	-4.6*
COC(=O)C1=C(C)N=C2SCCC(=O)N2C1/C=C/c1ccccc1 (configuration not stated)	i	i	-6	-8.9*	i	0.06
